Assay results taken from ChEMBL document CHEMBL1255505, “Synthesis of new series of quinoxaline based MAO-inhibitors and docking studies” (Eur J Med Chem, 2010).
pIC50: −log10 of the molar value.

Columns and labels:
[1] = Inhibition of MAOA by spectrofluorimetry
[2] = target: Amine oxidase [flavin-containing] B (Bos taurus) (UniProt P56560)
[3] = Selectivity index ratio of IC50 for MAOB to IC50 for MAOA
Procedure, shortened: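 Bovine brain mitochondria (6 mg/ml) in 0.25 M phosphate buffer, pH 7.4, with 0.1 mM isoform-specific substrate. Compound in propylene glycol at 0.5 nM–0.1 M; 60 min at 37 °C, perchloric acid stop, fluorimetric read. Six samples in duplicate; ratio of the MAO-B and MAO-A IC50s.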

Amine oxidase [flavin-containing] B (Bos taurus), sequence (P56560 whole entry, looked up): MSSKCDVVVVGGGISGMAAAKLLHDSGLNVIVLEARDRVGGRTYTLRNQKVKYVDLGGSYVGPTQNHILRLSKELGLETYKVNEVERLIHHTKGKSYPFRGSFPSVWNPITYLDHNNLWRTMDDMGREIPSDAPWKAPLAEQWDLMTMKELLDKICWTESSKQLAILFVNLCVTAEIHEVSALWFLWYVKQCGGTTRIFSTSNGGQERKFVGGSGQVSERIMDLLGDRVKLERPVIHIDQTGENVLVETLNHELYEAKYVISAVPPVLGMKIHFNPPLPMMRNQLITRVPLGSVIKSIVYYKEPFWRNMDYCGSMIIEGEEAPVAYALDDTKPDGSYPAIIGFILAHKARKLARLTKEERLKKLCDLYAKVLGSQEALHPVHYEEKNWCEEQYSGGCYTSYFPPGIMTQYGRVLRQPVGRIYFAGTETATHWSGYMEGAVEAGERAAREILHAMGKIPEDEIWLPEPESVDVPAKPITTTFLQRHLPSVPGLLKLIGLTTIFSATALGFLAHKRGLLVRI

In the case of `c1ccc(Cc2nc3ccccc3n3c(-c4ccccc4)nnc23)cc1`, the pIC50 [1] was 7.09, the pIC50 [2] was 3.01 and the Ratio IC50 [3] was 12000.

Work on `c1ccc(Cc2nc3ccccc3n3cnnc23)cc1` yielded a pIC50 [1] of 7.06, a pIC50 [2] of 4.02 and a Ratio IC50 [3] of 1090.

Compound `C(=N\Nc1nc2ccccc2nc1Cc1ccccc1)/c1ccccc1` has a pIC50 [1] of 7.09, a pIC50 [2] of 3.49 and a Ratio IC50 [3] of 3950.

`C/C(=N\Nc1nc2ccccc2nc1Cc1ccccc1)c1ccc(O)cc1` gave a pIC50 [1] of 8.55, a pIC50 [2] of 2.08 and a Ratio IC50 [3] of 3e+06.

With `O=C(c1ccccc1)c1nc2ccccc2n2cnnc12` the pIC50 [1] was 6.12, the pIC50 [2] was 3.03 and the Ratio IC50 [3] was 1250.

With `Cc1ccsc1/C=N/Nc1nc2ccccc2nc1Cc1ccccc1` the pIC50 [2] was 3.07.

`Clc1ccc(/C=N/Nc2nc3ccccc3nc2Cc2ccccc2)cc1` showed a pIC50 [1] of 7.12, a pIC50 [2] of 4.08 and a Ratio IC50 [3] of 1100.

`COc1cc(/C(C)=N/Nc2nc3ccccc3nc2Cc2ccccc2)cc(OC)c1OC` showed a pIC50 [1] of 7.54, a pIC50 [2] of 3.59 and a Ratio IC50 [3] of 8960.

Compound `Oc1ccc(/C=N/Nc2nc3ccccc3nc2Cc2ccccc2)cc1` has a pIC50 [1] of 8.47, a pIC50 [2] of 2.10 and a Ratio IC50 [3] of 2.32e+06.

Work on `CN(C)c1ccc(-c2nnc3c(C(=O)c4ccccc4)nc4ccccc4n23)cc1Br` yielded a pIC50 [2] of 4.14.

`C/C(=N\Nc1nc2ccccc2nc1Cc1ccccc1)c1ccccn1` gave a pIC50 [1] of 7.04, a pIC50 [2] of 3.01 and a Ratio IC50 [3] of 10800.

With `C/C(=N\Nc1nc2ccccc2nc1Cc1ccccc1)c1ccccc1` the pIC50 [1] was 7.10, the pIC50 [2] was 3.01 and the Ratio IC50 [3] was 12400.

Compound `COc1ccccc1/C=N/Nc1nc2ccccc2nc1Cc1ccccc1` has a pIC50 [1] of 7.08, a pIC50 [2] of 3.10 and a Ratio IC50 [3] of 9510.

Work on `O=C(c1ccccc1)c1nc2ccccc2n2c(-c3ccccc3)nnc12` yielded a pIC50 [1] of 8.57, a pIC50 [2] of 3.62 and a Ratio IC50 [3] of 88800.

In the case of `CN(C)c1ccc(-c2nnc3c(C(=O)c4ccccc4)nc4ccccc4n23)cc1`, the pIC50 [1] was 8.57, the pIC50 [2] was 2.14 and the Ratio IC50 [3] was 2.7e+06.

`O=C(c1ccccc1)c1nc2ccccc2n2c(-c3ccccc3Cl)nnc12` showed a pIC50 [1] of 7.06, a pIC50 [2] of 3.42 and a Ratio IC50 [3] of 4310.

For `C/C(=N\Nc1nc2ccccc2nc1Cc1ccccc1)c1cccs1`, the pIC50 [1] was 7.19, the pIC50 [2] was 3.07 and the Ratio IC50 [3] was 13300.

`C/C(=N\Nc1nc2ccccc2nc1Cc1ccccc1)c1ccc(N)cc1` gave a pIC50 [1] of 8.01, a pIC50 [2] of 3.07 and a Ratio IC50 [3] of 87700.

In the case of `O=C(c1ccccc1)c1nc2ccccc2n2c(-c3ccc([N+](=O)[O-])cc3)nnc12`, the pIC50 [1] was 7.66, the pIC50 [2] was 3.64 and the Ratio IC50 [3] was 10400.

`Clc1ccccc1-c1nnc2c(Cc3ccccc3)nc3ccccc3n12` gave a pIC50 [1] of 8.21, a pIC50 [2] of 4.14 and a Ratio IC50 [3] of 11800.

In the case of `C(=N\Nc1nc2ccccc2nc1Cc1ccccc1)/c1ccc2c(c1)OCO2`, the pIC50 [2] was 4.06.

Compound `Clc1ccccc1/C=N/Nc1nc2ccccc2nc1Cc1ccccc1` has a pIC50 [1] of 8.24, a pIC50 [2] of 4.06 and a Ratio IC50 [3] of 15000.

For `COc1ccc(/C(C)=N/Nc2nc3ccccc3nc2Cc2ccccc2)cc1`, the pIC50 [1] was 7.05, the pIC50 [2] was 3.55 and the Ratio IC50 [3] was 3140.

In the case of `C/C(=N\Nc1nc2ccccc2nc1Cc1ccccc1)c1ccc(C)cc1`, the pIC50 [1] was 7.07, the pIC50 [2] was 3.13 and the Ratio IC50 [3] was 8600.

In the case of `CN(C)c1ccc(/C=N/Nc2nc3ccccc3nc2Cc2ccccc2)cc1`, the pIC50 [1] was 7.08, the pIC50 [2] was 3.06 and the Ratio IC50 [3] was 10600.

With `C/C(=N\Nc1nc2ccccc2nc1Cc1ccccc1)c1ccc([N+](=O)[O-])cc1` the pIC50 [2] was 4.05.

`C=NNc1nc2ccccc2nc1Cc1ccccc1` showed a pIC50 [1] of 7.07, a pIC50 [2] of 3.02 and a Ratio IC50 [3] of 10400.

For `COc1ccc(/C=N/Nc2nc3ccccc3nc2Cc2ccccc2)cc1OC`, the pIC50 [1] was 7.25, the pIC50 [2] was 3.34 and the Ratio IC50 [3] was 8210.

With `COc1ccc(/C=N/Nc2nc3ccccc3nc2Cc2ccccc2)cc1` the pIC50 [2] was 4.10.

Work on `COc1ccc(-c2nnc3c(C(=O)c4ccccc4)nc4ccccc4n23)cc1OC` yielded a pIC50 [1] of 8.17, a pIC50 [2] of 4.07 and a Ratio IC50 [3] of 12600.

With `COc1ccc(-c2nnc3c(C(=O)c4ccccc4)nc4ccccc4n23)cc1` the pIC50 [2] was 4.07.
